Compound activity from PubChem BioAssay.
Hep lipid drop = modulators of hepatic lipid droplet formation. inhibition, % at 6.5 µM. AML12 mouse hepatocytes, oleate lipid droplets, BODIPY imaging. AID 1656. 240,000 compounds, 0.4% hits;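 active = lipid droplet intensity inhibited by at least 50%, with more than 500 cells counted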
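Material: mouse AML12 hepatocyte cell line, fixed after treatment; Timing: compound with oleate, overnight; Technique: high-content imaging of BODIPY-stained droplets and DAPI nuclei; Probe or stimulus: oleate, 100 µM final; Dosing: compound at 6.5 µM only.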
GASC-1 inh = human JMJD2C demethylase inhibition | Q9H3R0 | GST-JMJD2C(1-420) H3K9me3 demethylation, DELFIA europium | inhibition, % at 2.35 µM | 330,000 compounds, 0.069% hits | AID 2099;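 active = more than half of a compound's replicate wells show inhibition beyond 50%, single wells judged on their own value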;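 note: signal counts dimethyl H3K9 product captured on neutravidin plate; 0% = median of DMSO wells and 100% = 0.3 times that DMSO median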
NR3A LBD binder = modulates the human NR3A ligand-binding domain; Tm shift relative to glycine control, % at 25 µM; NR3A LBD differential scanning fluorimetry, Tm shift; 0% = protein alone, 100% = glycine-bound protein; 340,000 compounds, 2.5% hits;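 active = melting temperature shift of at least 10% of the positive control shift, at one fixed dose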
aDG glyco act = alpha-DG glycosylation activation; Pro5-aDG cells, alpha-DG glycosylation AlphaScreen (IIH6); 0% Pro5, 100% B10-LARGE cell signal; activation, % at 10 µM; 360,000 compounds, 0.22% hits; AID 624168;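 active = activation of at least 8% versus controls, or a plate z-score of at least 8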;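 note: Pro5 are CHO cells carrying HIG-tagged alpha-DG that lacks glycosylation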
NPR1 activator = GC-A (human) enzyme activation; P16066; HEK293 GC-A cells, cGMP TR-FRET, EC30 ANP; 0% at EC30 ANP, 100% saturating ANP; activation, % at 10 µM; 370,000 compounds, 0.14% hits; in the data active = activation above about 40%
NPR2 activator = GC-B (human) receptor activation; P20594; HEK293-GC-B cells, CNP EC30, cGMP TR-FRET; 0% at EC30 CNP, 100% saturating CNP; activation, % at 10 µM; 370,000 compounds, 0.11% hits; AID 1920062;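 active = activation at 10 µM reaching about 35% in either raw or pattern-adjusted values, limit read from the data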
Target sequence (P20594 whole entry, looked up): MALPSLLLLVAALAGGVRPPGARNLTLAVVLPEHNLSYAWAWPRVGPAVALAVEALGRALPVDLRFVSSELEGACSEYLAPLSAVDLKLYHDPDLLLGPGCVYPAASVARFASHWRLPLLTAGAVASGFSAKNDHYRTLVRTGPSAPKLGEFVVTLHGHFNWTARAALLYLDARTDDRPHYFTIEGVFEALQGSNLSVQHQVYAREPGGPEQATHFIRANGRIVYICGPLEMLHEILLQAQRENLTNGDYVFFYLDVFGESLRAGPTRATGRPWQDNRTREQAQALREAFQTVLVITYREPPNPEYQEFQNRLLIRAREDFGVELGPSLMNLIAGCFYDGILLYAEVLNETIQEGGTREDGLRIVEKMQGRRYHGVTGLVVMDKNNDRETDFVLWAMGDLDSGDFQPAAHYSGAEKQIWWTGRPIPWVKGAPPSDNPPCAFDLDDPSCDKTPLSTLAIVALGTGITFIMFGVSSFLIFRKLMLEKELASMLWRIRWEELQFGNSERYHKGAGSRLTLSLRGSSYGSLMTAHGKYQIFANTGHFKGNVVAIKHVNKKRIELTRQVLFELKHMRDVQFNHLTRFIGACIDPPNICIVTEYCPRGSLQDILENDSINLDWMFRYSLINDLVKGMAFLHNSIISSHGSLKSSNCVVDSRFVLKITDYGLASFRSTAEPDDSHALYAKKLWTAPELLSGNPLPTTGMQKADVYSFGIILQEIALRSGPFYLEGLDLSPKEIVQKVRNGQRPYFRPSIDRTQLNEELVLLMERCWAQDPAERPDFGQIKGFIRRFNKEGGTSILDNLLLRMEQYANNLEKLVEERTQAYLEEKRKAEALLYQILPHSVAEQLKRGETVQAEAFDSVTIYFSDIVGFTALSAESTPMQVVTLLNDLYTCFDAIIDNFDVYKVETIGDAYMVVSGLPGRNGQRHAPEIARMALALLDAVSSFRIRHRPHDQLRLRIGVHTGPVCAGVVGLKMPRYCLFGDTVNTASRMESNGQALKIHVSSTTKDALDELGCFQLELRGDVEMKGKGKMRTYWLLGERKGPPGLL
Starred values were filed as active, the others as inactive; . = no result shown. Only some compounds are listed: those with a hit (about 3% of all), similar ones and a draw of the others.

SMILES | Hep lipid drop | GASC-1 inh | NR3A LBD binder | aDG glyco act | NPR1 activator | NPR2 activator
COc1ccc(/C=C(\NC(=O)c2cccs2)C(=O)Nc2ccc(C)cc2)cc1OC | 48 | 23 | 5 | 0 | 0 | 5
NS(=O)(=O)c1ccc(Nc2nc(-c3ccc(O)cc3)cs2)cc1 | 1 | -5 | 3 | 0 | -5 | -3
Cc1ccc(NC(=O)c2cc(S(=O)(=O)Nc3ccc(C)cc3)cs2)cc1 | . | 3 | 27* | 2 | -13 | -14
O=C(Nc1ccccc1)Nc1cccc(C(F)(F)F)c1 | 3 | 0 | 27* | 1 | 2 | -3
C[C@H](O)[C@@H]1C(=O)N2CCc3c([nH]c4c(-c5ccc6c(c5)OCO6)cccc34)[C@@H]2C[C@@H]1N(C)C(=O)OCc1ccccc1 | . | . | . | . | -5 | -4
Cc1ccc(Cn2c(=O)c3ccccc3n3nc(C)cc23)cc1 | -5 | -2 | -8 | 0 | 25 | 36*
C[C@H]1C2CC(OC(=O)NCc3ccc(Cl)cc3)C(C2)[C@H]2CCCCN21 (stereo partly specified) | . | . | . | . | 4 | 0
COc1ccc(N2CCN(c3nc(-c4cccs4)nc4ccccc34)CC2)cc1 | 16 | 5 | 0 | -1 | -3 | -4
Nc1nc(-c2ccc3c(c2)CCCC3)c(CC(=O)O)s1 | 21 | -12 | 35* | 0 | 0 | -4
O=C(CSc1nc2ccccc2c(=O)n1Cc1ccccc1)NCc1ccco1 | . | 40 | -1 | 0 | -3 | 3
COc1ccccc1NC(=O)c1ccc(NS(=O)(=O)c2ccc(F)c(Cl)c2)cc1 | -28 | 9 | 11* | 0 | -2 | -2
N#Cc1c(N)[nH]c(=S)c(C#N)c1-c1ccccc1 | . | -31 | 2 | 1 | 18 | 3
Cc1ccc2oc(=O)c3cnn(CC(=O)NCCC(C)C)c3c2c1 | 14 | 0 | 13* | 0 | -7 | -12
CC(=O)Nc1ccc(N=Cc2c(O)c(C(=O)Nc3ccccc3)cc3ccccc23)cc1 | . | -1 | 8 | . | 13 | 2
Cc1[nH]c2ccccc2c1C(=O)c1cc(Cc2ccccc2)sc1N | . | . | . | 0 | 48* | 3
Cn1c(=N)n(CC(=O)c2cccs2)c2ccccc21 | . | -2 | 0 | 0 | -1 | 0
COCCn1c(C)cc(/C=N/NC(=O)c2cc3ccccc3cc2O)c1C | . | 2 | 4 | 0 | . | .
Cc1ccc(NC(=O)Cn2c(O)c(N=NC(=O)c3cc([N+](=O)[O-])ccc3O)c3ccccc32)cc1 | 2 | 12 | . | . | . | .
CC(C)[C@@H](N)C(=O)N/N=C/c1ccc2nccnc2c1 | 5 | -9 | 11* | 0 | 0 | 1
CCOc1ccc(NC(=O)CN(C)CC(=O)Nc2cc(Cl)ccc2C#N)cc1OCC | 7 | 60* | 2 | 0 | 0 | -4
COc1c2occc2c(OC)c2c(=O)cc(C(F)(F)F)oc12 | 26 | -18 | 16* | 0 | 0 | 0
CCOc1ccc(-c2c(C(=O)N/N=C/c3ccsc3)nnn2-c2nonc2N)cc1 | -4 | 0 | 13* | 0 | -3 | 6
O=C(Nc1ccc(Cl)c(Cl)c1)Nc1nnc(-c2ccncc2)s1 | -37 | 10 | 13* | 0 | 2 | 3
Cc1ccc(S(=O)(=O)N2CCCc3nc(-c4ccccc4)ccc32)cc1 | . | . | . | . | 2 | 2
Cc1ccc(NC(=S)NC(=O)c2ccc(-c3ccc(Cl)cc3)o2)c(O)c1 | -10 | -13 | 34* | 0 | 1 | 3
SMILES | Hep lipid drop | GASC-1 inh | NR3A LBD binder | aDG glyco act | NPR1 activator | NPR2 activator
CSCC[C@H](NC(=O)N1C[C@H]2C[C@@H](C1)c1cccc(=O)n1C2)C(=O)Nc1ccc(NC(C)=O)cc1 | . | -2 | -2 | 0 | 4 | -3
CCC(C)[C@@H](NC(=O)OC(C)(C)C)c1nnc(S(=O)(=O)Cc2cccc(C)c2)o1 (stereo partly specified) | . | -6 | 12* | 0 | -6 | -5
CCNc1nc(NC(C)(C)C)nc(N(C#N)CC)n1 | . | 18 | -1 | 0 | 44* | 48*
Cc1cccc2cc(CN(Cc3ccc(F)cc3)C(=O)C(F)(F)F)c3nnnn3c12 | -7 | 23 | -5 | 0 | -3 | 3
Oc1[nH]c2ccc(Br)cc2c1N=Nc1ccc(C(F)(F)F)cn1 | -8 | 1 | 21* | 1 | 0 | -1
C/C(C=NNC(=O)CSc1nc2ccccc2n1Cc1ccccc1Cl)=C\c1ccccc1 | . | . | . | . | -3 | 5
CNC(=O)COc1ncnc2sc(C)c(C)c12 | 8 | 7 | 14* | 0 | 2 | 1
COc1ccccc1NC(=S)NCCC(c1ccccc1)c1ccccc1 | -9 | 4 | 1 | 0 | -8 | 1
CCc1cc(=O)oc2c(C)c(OCC(=O)NCCCN3CCCC3=O)ccc12 | -3 | 6 | -1 | 0 | 1 | -6
COC(=O)[C@]1(Cc2ccccc2)N[C@H](CN(C)C(=O)Nc2ccc(OC)cc2)[C@@H]2C(=O)N(Cc3ccccc3)C(=O)[C@@H]21 | . | -54 | 2 | 0 | 0 | -2
CCOc1ccc(-c2[nH]ncc2Oc2cccc(OC)c2)c(O)c1 | . | 10 | 6 | 0 | 4 | 7
CCOc1ccc(C(=O)Nc2ccc3c(c2)OCCO3)cc1OC | 0 | 27 | 0 | 0 | 1 | -4
O=C(Nc1cccc([N+](=O)[O-])c1)c1cc2ccccc2cc1O | -12 | 0 | 27* | 0 | 19 | 6
O=C(CSc1nnc2ccccn12)Nc1cccc(S(=O)(=O)N2CCOCC2)c1 | 14 | 10 | 10* | 0 | -3 | 0
CCCc1[nH]nc2c1C(c1ccncc1)C(C#N)=C(N)O2 (stereo unspecified) | . | . | 14* | 0 | 4 | -1
O=C(NCc1ccccc1F)C1C2C=CC3(CN(Cc4ccccc4)C(=O)C13)O2 (stereo unspecified) | . | . | . | . | 4 | 16
CCCc1c(C(=O)N/N=C/c2c(OC)ccc3ccccc23)nnn1-c1nonc1N | -15 | -3 | 31* | 0 | 10 | 14
O=C(NC(=S)Nc1nc(-c2ccccc2)cs1)c1cccnc1 | 0 | 6 | -24 | 0 | 1 | -7
O=C(C1CCCO1)N1CCN(C2=Nc3ccccc3Sc3ccccc32)CC1 (stereo unspecified) | . | . | . | . | -4 | -7
Cc1noc(/C=C/N(C)C)c1S(=O)(=O)N1CCCC(C(=O)NC2CCCCC2)C1 (stereo unspecified) | 12 | -8 | -3 | 0 | 5 | -2
NC1=NC(=O)CC(C(=O)NCCc2ccccc2)S1 (stereo unspecified) | . | -86 | 10* | 4 | 0 | 3
